Assays:
[1] = target: T1, Alpha-1B adrenergic receptor (Homo sapiens, UniProt P35368); experiment: Displacement of [3H]-prazosin from human adrenergic alpha-1b receptor expressed in CHO cells after 120 mins by liquid scintillation counting; type: cell-based
T1 sequence (P35368 whole entry): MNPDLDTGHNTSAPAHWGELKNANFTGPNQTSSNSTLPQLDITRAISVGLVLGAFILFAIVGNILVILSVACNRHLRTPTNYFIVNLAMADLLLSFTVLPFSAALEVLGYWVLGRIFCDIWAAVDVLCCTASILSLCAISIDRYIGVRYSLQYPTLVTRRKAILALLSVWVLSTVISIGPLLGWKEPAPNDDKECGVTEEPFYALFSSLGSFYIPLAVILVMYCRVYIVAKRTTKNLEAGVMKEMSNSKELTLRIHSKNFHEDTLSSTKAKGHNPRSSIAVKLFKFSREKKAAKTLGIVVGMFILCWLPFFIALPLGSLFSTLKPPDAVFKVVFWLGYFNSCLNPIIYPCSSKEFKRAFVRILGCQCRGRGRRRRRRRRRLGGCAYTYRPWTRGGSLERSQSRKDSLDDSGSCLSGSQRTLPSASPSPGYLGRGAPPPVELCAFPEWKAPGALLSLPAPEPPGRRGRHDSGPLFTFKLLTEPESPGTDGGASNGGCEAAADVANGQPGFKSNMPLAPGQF
Summary of the method: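 Competition binding at human α1b receptors stably expressed in CHO cells. Affinity values are means ± SEM of at least two experiments, each in duplicate.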

[2] = target: T2, Alpha-2C adrenergic receptor (Homo sapiens, UniProt P18825); experiment: Displacement of [3H]-RX821002 from human adrenergic Alpha-2C receptor expressed in rat C6 cells after 120 mins by liquid scintillation counting; type: cell-based
T2 sequence (P18825 whole entry): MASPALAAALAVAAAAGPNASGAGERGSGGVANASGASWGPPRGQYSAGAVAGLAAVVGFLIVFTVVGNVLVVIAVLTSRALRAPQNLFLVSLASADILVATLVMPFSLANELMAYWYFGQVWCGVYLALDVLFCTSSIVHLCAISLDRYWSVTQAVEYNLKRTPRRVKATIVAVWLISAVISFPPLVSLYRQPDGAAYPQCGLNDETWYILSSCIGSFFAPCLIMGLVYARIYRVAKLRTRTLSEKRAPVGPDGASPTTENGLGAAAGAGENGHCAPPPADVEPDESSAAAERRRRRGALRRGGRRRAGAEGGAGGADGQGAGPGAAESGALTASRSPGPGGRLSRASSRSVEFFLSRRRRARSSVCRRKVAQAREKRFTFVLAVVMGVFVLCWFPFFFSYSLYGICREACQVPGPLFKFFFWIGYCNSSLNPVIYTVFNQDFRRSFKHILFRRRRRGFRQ

[3] = target: T3, Alpha-2A adrenergic receptor (Homo sapiens, UniProt P08913); experiment: Displacement of [3H]-RX821002 from human adrenergic alpha2A receptor expressed in rat C6 cells after 120 mins by liquid scintillation counting; type: cell-based
T3 sequence (P08913 whole entry): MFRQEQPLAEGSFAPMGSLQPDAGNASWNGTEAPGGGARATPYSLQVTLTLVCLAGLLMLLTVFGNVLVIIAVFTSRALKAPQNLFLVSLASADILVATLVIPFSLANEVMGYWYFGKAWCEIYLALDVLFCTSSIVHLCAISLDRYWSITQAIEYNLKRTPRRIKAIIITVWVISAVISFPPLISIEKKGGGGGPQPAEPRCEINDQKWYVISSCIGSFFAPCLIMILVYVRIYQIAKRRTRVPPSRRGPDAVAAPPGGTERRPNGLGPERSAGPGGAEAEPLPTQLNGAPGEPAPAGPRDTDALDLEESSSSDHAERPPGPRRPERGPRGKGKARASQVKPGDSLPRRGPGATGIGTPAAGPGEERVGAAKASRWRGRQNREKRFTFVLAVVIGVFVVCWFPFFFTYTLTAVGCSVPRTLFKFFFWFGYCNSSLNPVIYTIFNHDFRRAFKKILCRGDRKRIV
Summary of the method: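 Competition binding at human α2A receptors expressed in C6 glial cells. Affinity values are means ± SEM of at least two experiments, each in duplicate.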

[4] = target: T4, Alpha-2B adrenergic receptor (Homo sapiens, UniProt P18089); experiment: Displacement of [3H]-RX821002 from human adrenergic alpha2B receptor expressed in rat C6 cells after 120 mins by liquid scintillation counting; type: cell-based
T4 sequence (P18089 whole entry): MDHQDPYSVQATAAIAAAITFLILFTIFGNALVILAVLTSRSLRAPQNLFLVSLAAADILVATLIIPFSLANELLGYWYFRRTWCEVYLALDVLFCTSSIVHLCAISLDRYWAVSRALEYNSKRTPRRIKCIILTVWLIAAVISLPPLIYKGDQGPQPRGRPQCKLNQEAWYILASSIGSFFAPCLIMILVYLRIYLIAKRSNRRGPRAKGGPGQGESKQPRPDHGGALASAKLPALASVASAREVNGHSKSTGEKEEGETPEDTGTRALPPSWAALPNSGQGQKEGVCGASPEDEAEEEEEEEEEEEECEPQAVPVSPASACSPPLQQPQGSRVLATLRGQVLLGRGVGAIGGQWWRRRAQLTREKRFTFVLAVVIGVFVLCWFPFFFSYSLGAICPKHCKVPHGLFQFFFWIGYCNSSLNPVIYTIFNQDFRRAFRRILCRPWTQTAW

Mus musculus [5] = experiment: Antihypothermic activity in ip dosed NMRI mouse assessed as inhibition of guanabenz-induced hypothermia administered 5 mins before guanabenz challenge measured after 25 mins; type: functional
Summary of the method: (§1)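 Mice got the compound by intraperitoneal injection or oral gavage before guanabenz challenge, and reversal of guanabenz-induced hypothermia was scored. Five animals were tested per dose. ED50 is the dose giving an inhibitory effect in 50% of guanabenz-treated animals, with 95% confidence limits.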

Mus musculus [6] = experiment: Ratio of ED50 for santihypothermic activity in po dosed NMRI mouse to ED50 for antihypothermic activity in ip dosed NMRI mouse; type: functional
Summary of the method: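 Guanabenz-induced hypothermia in mice, five animals per dose. ED50 (the dose inhibiting hypothermia in 50% of guanabenz-treated animals) was obtained after oral gavage and after intraperitoneal injection, and the ratio po/ip was then calculated.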

Mus musculus [7] = experiment: Antihypothermic activity in po dosed NMRI mouse assessed as inhibition of guanabenz-induced hypothermia administered 35 mins before guanabenz challenge measured after 25 mins; type: functional; summary of the method: as §1
[8] = target: T5, Alpha-2A adrenergic receptor (Homo sapiens) (UniProt P08913); experiment: Antagonist activity at human adrenergic alpha2A receptor expressed in CHO cells assessed as inhibition of adrenaline-induced [35S]GTPgammaS binding after 30 mins by scintillation counting; type: functional, cell-based
T5 sequence (whole entry): T3 sequence (P08913 whole entry)
Summary of the method: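 Inhibition of adrenaline-stimulated [35S]GTPγS binding in CHO cells expressing human α2A receptors. Compounds were also run alone to check for any stimulation of [35S]GTPγS binding. Antagonist potency is reported as pKB, taken as the potency that inhibits 50% of adrenaline-induced binding.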

[9] = Mus musculus, NMRI, ip, read-out: ED50
[10] = Mus musculus, NMRI, po, read-out: ED50

Ki [1]	Ki [2]	Ki [3]	Ki [4]	pKb [8]	SMILES	ED50 (Mus musculus [5])	Ratio ED50 (Mus musculus [6])	ED50 (Mus musculus [7])	ED50 (Mus musculus [5]; [9])	ED50 (Mus musculus [7]; [10])
1950 nM	4.17 nM	1.86 nM	2.24 nM	–	CCC1(c2cnc[nH]2)Cc2ccccc2C1 [ATIPAMEZOLE]	–	–	–	–	–
178 nM	1.17 nM	1.07 nM	1.15 nM	8.97	CC1(C)C2c3ccccc3C[C@@]21c1c[nH]cn1 (single isomer, unassigned)	–	6.7	–	0.07 mg/kg	0.47 mg/kg
–	–	–	–	9.05	c1ccc2c(c1)[C@H]1C[C@@]1(c1c[nH]cn1)C21CC1 (stereo in doubt; 10) [listing 1 of 2 here]	–	–	–	–	–
–	–	–	–	8.88	c1ccc2c(c1)[C@H]1C[C@@]1(c1c[nH]cn1)C21CC1 (stereo in doubt; (+)-10) [listing 1 of 2 here]	–	–	–	–	–
–	–	–	–	9.54	C[C@H]1c2ccccc2[C@H]2C[C@]21c1c[nH]cn1 (relative stereo)	–	1.5	–	0.006 mg/kg	0.009 mg/kg
8.91 nM	1.48 nM	0.851 nM	2.29 nM	8.7	CCC[C@H]1c2ccccc2[C@H]2C[C@]21c1c[nH]cn1 (relative stereo)	–	1.2	–	0.1 mg/kg	0.12 mg/kg
11.5 nM	1.55 nM	3.98 nM	6.46 nM	–	CCCO[C@H]1c2ccccc2[C@H]2C[C@]21c1cnc[nH]1 (relative stereo)	–	–	–	–	–
–	–	–	–	9.78	c1ccc2c(c1)C[C@]1(c3c[nH]cn3)C[C@H]21 (stereo in doubt; 1) [listing 1 of 2 here]	–	–	–	–	–
33.1 nM	0.295 nM	0.174 nM	0.204 nM	9.67	C[C@H]1[C@@H]2c3ccccc3C[C@]12c1c[nH]cn1	–	3.2	–	0.06 mg/kg	0.19 mg/kg
–	–	–	–	7.75	c1ccc2c(c1)[C@H]1C[C@@]1(c1c[nH]cn1)C21CC1 (stereo in doubt; (-)-10) [listing 1 of 2 here]	–	–	–	–	–
16.6 nM	0.17 nM	0.138 nM	0.182 nM	–	CC[C@H]1[C@@H]2c3ccccc3C[C@]12c1c[nH]cn1	–	–	–	–	–
97.7 nM	20.4 nM	3.89 nM	6.76 nM	–	c1ccc2c(c1)[C@H]1C[C@@]1(c1c[nH]cn1)C21CC1 (stereo in doubt; (-)-10) [listing 2 of 2 here]	0.18 mg/kg	10.4	1.87 mg/kg	–	–
14.8 nM	2.69 nM	0.603 nM	3.72 nM	–	c1ccc2c(c1)[C@H]1C[C@@]1(c1c[nH]cn1)C21CC1 (stereo in doubt; 10) [listing 2 of 2 here]	0.06 mg/kg	3.7	–	–	–
316 nM	89.1 nM	45.7 nM	11.7 nM	6.88	CC(C)O[C@H]1c2ccccc2[C@H]2C[C@]21c1c[nH]cn1 (relative stereo)	–	–	–	–	–
1.05 nM	0.129 nM	0.0282 nM	0.11 nM	–	c1ccc2c(c1)C[C@]1(c3c[nH]cn3)C[C@H]21 (stereo in doubt; (-)-1) [listing 1 of 2 here]	0.008 mg/kg	5	0.04 mg/kg	–	–
–	–	–	–	8.16	CCCO[C@H]1c2ccccc2[C@H]2C[C@]21c1c[nH]cn1 (relative stereo)	–	0.4	–	0.29 mg/kg	0.12 mg/kg
6.17 nM	0.537 nM	0.219 nM	0.692 nM	–	C[C@H]1c2ccccc2[C@H]2C[C@]21c1cnc[nH]1 (relative stereo)	–	–	–	–	–
–	–	–	–	10.2	c1ccc2c(c1)C[C@]1(c3c[nH]cn3)C[C@H]21 (stereo in doubt; (-)-1) [listing 2 of 2 here]	–	–	–	–	–
18.2 nM	2.14 nM	0.331 nM	1.91 nM	–	c1ccc2c(c1)[C@H]1C[C@@]1(c1c[nH]cn1)C21CC1 (stereo in doubt; (+)-10) [listing 2 of 2 here]	0.08 mg/kg	2.8	0.22 mg/kg	–	–
1.32 nM	0.178 nM	0.0692 nM	0.115 nM	–	c1ccc2c(c1)C[C@]1(c3c[nH]cn3)C[C@H]21 (stereo in doubt; 1) [listing 2 of 2 here]	0.03 mg/kg	4	0.12 mg/kg	–	–

SMILES	Ki [1]	Ki [2]	Ki [3]	Ki [4]	pKb [8]	ED50 (Mus musculus [5])	Ratio ED50 (Mus musculus [6])	ED50 (Mus musculus [7])	ED50 (Mus musculus [5]; [9])	ED50 (Mus musculus [7]; [10])
CO[C@H]1c2ccccc2[C@H]2C[C@]21c1c[nH]cn1 (relative stereo) [listing 1 of 2 here]	102 nM	5.75 nM	1.74 nM	7.76 nM	–	0.09 mg/kg	3.1	0.28 mg/kg	–	–
CO[C@H]1c2ccccc2[C@H]2C[C@]21c1c[nH]cn1 (relative stereo) [listing 2 of 2 here]	–	–	–	–	8.28	–	–	–	–	–
CO[C@@H]1c2ccccc2[C@H]2C[C@]21c1cnc[nH]1 (relative stereo)	912 nM	66.1 nM	11.7 nM	24 nM	–	–	–	–	–	–
CO[C@H]1c2ccccc2[C@H]2C[C@]21c1c[nH]cn1 (stereo in doubt; (+)-3) [listing 1 of 2 here]	63.1 nM	1.95 nM	0.562 nM	2.82 nM	–	0.03 mg/kg	2.3	0.07 mg/kg	–	–
CO[C@@H]1c2ccccc2[C@H]2C[C@]21c1c[nH]cn1 (relative stereo)	–	–	–	–	6.9	–	–	–	–	–
CO[C@H]1c2ccccc2[C@H]2C[C@]21c1c[nH]cn1 (stereo in doubt; (-)-3) [listing 1 of 2 here]	–	–	–	–	6.44	–	–	–	–	–
CO[C@H]1c2ccccc2[C@H]2C[C@]21c1c[nH]cn1 (stereo in doubt; (-)-3) [listing 2 of 2 here]	1780 nM	195 nM	55 nM	145 nM	–	–	–	–	–	–
CO[C@H]1c2ccccc2[C@H]2C[C@]21c1c[nH]cn1 (stereo in doubt; (+)-3) [listing 2 of 2 here]	–	–	–	–	8.54	–	–	–	–	–

Source: ChEMBL document CHEMBL1255566, “Rigid analogues of the α2-adrenergic blocker atipamezole: small changes, big consequences” (J Med Chem, 2010)
